Results taken from ChEMBL document CHEMBL1148855, “Synthesis and antibacterial activity of 4,5,6,7-tetrahydro-thieno[3,2-c]pyridine quinolones” (2007).
In brackets after ≈: the same amount, converted by molar mass.

Tests used:
Assay type in all cases: functional
Bacillus subtilis = test: Antibacterial activity against Bacillus subtilis ATCC 6633 by micro-broth dilution method
Summary of the method: (§1)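 MIC taken as the lowest concentration giving 90% inhibition of bacterial growth. Determined by microbroth dilution following National Committee (NCCLS) guidance, with each value determined in triplicate.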

Escherichia coli = test: Antibacterial activity against Escherichia coli ATCC 25922 by micro-broth dilution method; summary of the method: as §1
Staphylococcus aureus [1] = test: Antibacterial activity against Staphylococcus aureus ATCC 33591 by micro-broth dilution method; summary of the method: as §1
Staphylococcus aureus [2] = test: Antibacterial activity against Staphylococcus aureus ATCC 25923 by micro-broth dilution method; summary of the method: as §1
Klebsiella pneumoniae = test: Antibacterial activity against Klebsiella pneumoniae ATCC 10031 by micro-broth dilution method; summary of the method: as §1
Pseudomonas aeruginosa = test: Antibacterial activity against Pseudomonas aeruginosa ATCC 27853 by micro-broth dilution method; summary of the method: as §1
Staphylococcus aureus [3] = test: Antibacterial activity against linezolid-resistant Staphylococcus aureus NRS 119 by microbroth dilution method
Summary of the method: (§2)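 Microbroth dilution run per National Committee guidelines; MIC taken as the concentration giving 90% inhibition of bacterial growth. Tested within a broader panel of susceptible and resistant Gram-positive strains. Reported values come from triplicate determinations.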

Enterococcus faecalis [4] = test: Antibacterial activity against vancomycin-resistant Enterococcus faecalis ATCC 700802 by micro-broth dilution method; summary of the method: as §2
Staphylococcus aureus [5] = test: Antibacterial activity against Staphylococcus aureus ATCC 29213 by micro-broth dilution method; summary of the method: as §1
Staphylococcus aureus [6] = test: Antibacterial activity against Staphylococcus aureus ATCC 33592 by micro-broth dilution method; summary of the method: as §1
Streptococcus pneumoniae = test: Antibacterial activity against penicillin-resistant Streptococcus pneumoniae ATCC 700904 by micro-broth dilution method; summary of the method: as §2
Staphylococcus aureus [7] = test: Antibacterial activity against methicillin-resistant Staphylococcus aureus ATCC 700699 by micro-broth dilution method; summary of the method: as §2
Enterococcus faecalis [8] = test: Antibacterial activity against Enterococcus faecalis ATCC 29212 by micro-broth dilution method; summary of the method: as §1
[9] = system: Staphylococcus epidermidis; test: Antibacterial activity against Staphylococcus epidermidis ATCC 12228 by micro-broth dilution method; summary of the method: as §1
Enterococcus faecalis [10] = test: Antibacterial activity against Enterococcus faecalis ATCC 14506 by microbroth dilution method; summary of the method: as §1
Enterococcus faecium = test: Antibacterial activity against vancomycin-resistant Enterococcus faecium ATCC 700221 by microbroth dilution method; summary of the method: as §2

Row | Compound | MIC (Bacillus subtilis) [µg/mL] | MIC (Escherichia coli) [µg/mL] | MIC (Staphylococcus aureus [1]) [µg/mL] | MIC (Staphylococcus aureus [2]) [µg/mL] | MIC (Klebsiella pneumoniae) [µg/mL] | MIC (Pseudomonas aeruginosa) [µg/mL] | MIC (Staphylococcus aureus [3]) [µg/mL] | MIC (Enterococcus faecalis [4]) [µg/mL] | MIC (Staphylococcus aureus [5]) [µg/mL] | MIC (Staphylococcus aureus [6]) [µg/mL] | MIC (Streptococcus pneumoniae) [µg/mL] | MIC (Staphylococcus aureus [7]) [µg/mL] | MIC (Enterococcus faecalis [8]) [µg/mL] | MIC [9] [µg/mL] | MIC (Enterococcus faecalis [10]) [µg/mL] | MIC (Enterococcus faecium) [µg/mL]
1 | COc1c(N2CCc3sc(COC(C)=O)cc3C2)c(F)cc2c(=O)c(C(=O)O)cn(C3CC3)c12 | ≤ 0.12 | 0.5 (≈ 1.03 µM) | 0.25 (≈ 0.514 µM) | 1 (≈ 2.06 µM) | 2 (≈ 4.11 µM) | > 16 | 2 (≈ 4.11 µM) | 1 (≈ 2.06 µM) | 4 (≈ 8.22 µM) | 2 (≈ 4.11 µM) | ≤ 0.12 | 4 (≈ 8.22 µM) | 0.5 (≈ 1.03 µM) | ≤ 0.12 |  | 
2 | COc1c(N2CCNC(C)C2)c(F)cc2c(=O)c(C(=O)O)cn(C3CC3)c12 (configuration not stated) [GATIFLOXACIN] | ≤ 0.12 | ≤ 0.12 | 0.5 (≈ 1.33 µM) | ≤ 0.125 | ≤ 0.12 | 1 (≈ 2.66 µM) | 4 (≈ 10.7 µM) | 0.5 (≈ 1.33 µM) | 0.25 (≈ 0.666 µM) | 4 (≈ 10.7 µM) | ≤ 0.125 | 8 (≈ 21.3 µM) | 0.5 (≈ 1.33 µM) | 0.25 (≈ 0.666 µM) | 0.5 (≈ 1.33 µM) | > 16
3 | COc1c(N2CCc3sccc3C2)c(F)cc2c(=O)c(C(=O)O)cn(C3CC3)c12 | ≤ 0.12 | ≤ 0.12 | ≤ 0.12 | ≤ 0.125 | 0.25 (≈ 0.603 µM) | > 16 | > 16 | ≤ 0.125 | ≤ 0.125 | 0.25 (≈ 0.603 µM) | ≤ 0.125 | 2 (≈ 4.83 µM) | 2 (≈ 4.83 µM) | > 16 | 0.25 (≈ 0.603 µM) | 16 (≈ 38.6 µM)
4 | CC(=O)Nc1c(F)c(N2CCc3sccc3C2)c(F)c2c1c(=O)c(C(=O)O)cn2C1CC1 | 1 (≈ 2.18 µM) | > 16 | > 16 |  | > 16 | > 16 |  |  |  |  |  |  | > 16 | > 16 |  | 
5 | Nc1c(F)c(N2CCc3sc(Br)cc3C2)c(F)c2c1c(=O)c(C(=O)O)cn2C1CC1 | > 16 | > 16 |  |  | > 16 | > 16 |  |  |  |  |  |  | > 16 | > 16 |  | 
6 | C[C@@H]1CN(c2c(F)c(N)c3c(=O)c(C(=O)O)cn(C4CC4)c3c2F)C[C@H](C)N1 [SPARFLOXACIN] | ≤ 0.12 |  | 16 (≈ 40.8 µM) | ≤ 0.125 | ≤ 0.12 | 0.25 (≈ 0.637 µM) | 16 (≈ 40.8 µM) | 1 (≈ 2.55 µM) | ≤ 0.125 | ≤ 0.25 | ≤ 0.125 | 8 (≈ 20.4 µM) |  | 0.25 (≈ 0.637 µM) | > 16 | 16 (≈ 40.8 µM)
7 | O=C(O)c1cn(C2CC2)c2cc(N3CCNCC3)c(F)cc2c1=O [CIPROFLOXACIN] | ≤ 0.12 | ≤ 0.12 | 1 (≈ 3.02 µM) | 0.25 (≈ 0.754 µM) | ≤ 0.12 |  | > 16 | 1 (≈ 3.02 µM) | 1 (≈ 3.02 µM) | 0.5 (≈ 1.51 µM) | 0.25 (≈ 0.754 µM) | > 16 | 2 (≈ 6.04 µM) | ≤ 0.12 | 1 (≈ 3.02 µM) | > 16
8 | O=C(O)c1cn(C2CC2)c2c(F)c(N3CCc4sccc4C3)c(F)c(F)c2c1=O | 0.25 (≈ 0.595 µM) | 0.5 (≈ 1.19 µM) | 4 (≈ 9.51 µM) | 2 (≈ 4.76 µM) | 8 (≈ 19 µM) | > 16 | > 16 | 16 (≈ 38.1 µM) | 4 (≈ 9.51 µM) | 2 (≈ 4.76 µM) | 2 (≈ 4.76 µM) | > 16 | > 16 | 2 (≈ 4.76 µM) | > 16 | > 16
9 | O=C(O)c1cn(C2CC2)c2cc(N3CCc4sccc4C3)c(F)cc2c1=O | ≤ 0.12 | 0.25 (≈ 0.65 µM) | 4 (≈ 10.4 µM) | 1 (≈ 2.6 µM) | ≤ 0.12 | > 16 | > 16 | 4 (≈ 10.4 µM) | 4 (≈ 10.4 µM) | 1 (≈ 2.6 µM) | 0.25 (≈ 0.65 µM) | > 16 |  | 8 (≈ 20.8 µM) | 16 (≈ 41.6 µM) | > 16
10 | COc1c(N2CCc3sc(C(=O)O)cc3C2)c(F)cc2c(=O)c(C(=O)O)cn(C3CC3)c12 | 0.5 (≈ 1.09 µM) | 8 (≈ 17.4 µM) | 2 (≈ 4.36 µM) | 2 (≈ 4.36 µM) | 2 (≈ 4.36 µM) | > 16 | > 16 | 16 (≈ 34.9 µM) | 2 (≈ 4.36 µM) | 0.5 (≈ 1.09 µM) | 1 (≈ 2.18 µM) | > 16 | 8 (≈ 17.4 µM) | 1 (≈ 2.18 µM) | > 16 | > 16
11 | O=C(O)c1cn(C2CC2)c2cc(N3CCc4sc(Br)cc4C3)c(F)cc2c1=O | ≤ 0.12 | 1 (≈ 2.16 µM) | 4 (≈ 8.63 µM) | 0.5 (≈ 1.08 µM) | 2 (≈ 4.32 µM) | > 16 | > 16 | > 16 | 4 (≈ 8.63 µM) | 4 (≈ 8.63 µM) | 2 (≈ 4.32 µM) | > 16 |  | 0.5 (≈ 1.08 µM) | > 16 | 
12 | COc1c(N2CCc3sc(CO)cc3C2)c(F)cc2c(=O)c(C(=O)O)cn(C3CC3)c12 | ≤ 0.12 | 0.25 (≈ 0.562 µM) | 2 (≈ 4.5 µM) | 2 (≈ 4.5 µM) | ≤ 0.12 | 16 (≈ 36 µM) | 0.5 (≈ 1.12 µM) | 0.25 (≈ 0.562 µM) | 2 (≈ 4.5 µM) |  | ≤ 0.12 | 2 (≈ 4.5 µM) | 0.5 (≈ 1.12 µM) | > 16 |  | 
13 | COc1c(N2CCc3sccc3C2)c(F)c([N+](=O)[O-])c2c(=O)c(C(=O)O)cn(C3CC3)c12 | 0.25 (≈ 0.544 µM) | 16 (≈ 34.8 µM) | 8 (≈ 17.4 µM) |  |  | > 16 |  |  |  |  |  |  |  | 2 (≈ 4.35 µM) |  | 
